Measured values taken from ChEMBL document CHEMBL4428050, “Design, Synthesis, and Biological Evaluation of Substituted Pyrimidines as Potential Phosphatidylinositol 3-Kinase (PI3K) Inhibitors” (J Med Chem, 2016).
Values belong to the molecule of their own block, whether it stands above or below them.

Experiments:
[1] = Inhibition of PI3K p110alpha/p85 (unknown origin) using PIP2/ATP as substrate after 1 hr by kinase glo luminescent assay; set-up: species or system Homo sapiens
Method in brief: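 PI3K p110α activity read by Kinase-Glo Plus luminescence. IC50 is the mean of triplicate measurements.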

K562 = test: Antiproliferative activity against human K562 cells after 72 hrs by CCK8 assay; type: functional, cell-based
MOLT-4 = test: Antiproliferative activity against human MOLT4 cells after 72 hrs by CCK8 assay; type: functional, cell-based
U-937 = test: Antiproliferative activity against human U937 cells after 72 hrs by CCK8 assay; type: functional, cell-based
MCF7 = test: Antiproliferative activity against human MCF7 cells after 72 hrs by CCK8 assay; type: functional, cell-based
SK-BR-3 = test: Antiproliferative activity against human SK-BR-3 cells after 72 hrs by CCK8 assay; type: functional, cell-based; conditions: SK-BR-3, 72 h
DU-145 = test: Antiproliferative activity against human DU145 cells after 72 hrs by CCK8 assay; type: functional, cell-based
NCI-N87 = test: Antiproliferative activity against human NCI-N87 cells after 72 hrs by CCK8 assay; type: functional, cell-based
A-431 = test: Antiproliferative activity against human A431 cells after 72 hrs by CCK8 assay; type: functional, cell-based
A549 = test: Antiproliferative activity against human A549 cells after 72 hrs by CCK8 assay; type: functional, cell-based
PANC-1 = test: Antiproliferative activity against human PANC1 cells after 72 hrs by CCK8 assay; type: functional, cell-based
HeLa = test: Antiproliferative activity against human HeLa cells after 72 hrs by CCK8 assay; type: functional, cell-based
HL-60 = test: Antiproliferative activity against human HL60 cells after 72 hrs by CCK8 assay; type: functional, cell-based; conditions: HL-60, 72 h
MDA-MB-231 = test: Antiproliferative activity against human MDA-MB-231 cells by WST8 assay; type: functional, cell-based
PC-3 = test: Antiproliferative activity against human PC3 cells after 72 hrs by CCK8 assay; type: functional, cell-based; conditions: PC-3, 72 h
Bel-7402 = test: Antiproliferative activity against human Bel7402 cells after 72 hrs by CCK8 assay; type: functional, cell-based; conditions: Bel-7402, 72 h
Huh-7 = test: Antiproliferative activity against human HuH7 cells after 72 hrs by CCK8 assay; type: functional, cell-based; conditions: Huh-7, 72 h
SGC-7901 = test: Antiproliferative activity against human SGC7901 cells after 72 hrs by CCK8 assay; type: functional, cell-based; conditions: SGC-7901, 72 h
BGC-823 = test: Antiproliferative activity against human BGC823 cells after 72 hrs by CCK8 assay; type: functional, cell-based
HT-1080 = test: Antiproliferative activity against human HT1080 cells after 72 hrs by CCK8 assay; type: functional, cell-based; conditions: HT-1080, 72 h

SMILES: C[C@@H]1CN(c2nc(-c3cnc(N)cc3C(F)(F)F)nc(N3C[C@H]4C[C@@H]3CO4)n2)C[C@H](C)O1
IC50 [1]: 9.53 µM

SMILES: Nc1cc(C(F)(F)F)c(-c2cc(N3CCOCC3)nc(Nc3cccc(N4CCOCC4)c3)n2)cn1
IC50 [1]: 0.118 µM
IC50 (K562; Homo sapiens, K562, 72 h): 14.9 µM
IC50 (MOLT-4; Homo sapiens, MOLT-4, 72 h): 4.07 µM
IC50 (U-937; Homo sapiens, U-937, 72 h): 10.4 µM
IC50 (MCF7; Homo sapiens, MCF7, 72 h): 16.5 µM
IC50 (SK-BR-3): 6.53 µM
IC50 (DU-145; Homo sapiens, DU-145, 72 h): 0.99 µM
IC50 (NCI-N87; Homo sapiens, NCI-N87, 72 h): 4.66 µM
IC50 (A-431; Homo sapiens, A-431, 72 h): 11.5 µM
IC50 (A549; Homo sapiens, A549, 72 h): 4.57 µM
IC50 (PANC-1; Homo sapiens, PANC-1, 72 h): 8.52 µM
IC50 (HeLa; Homo sapiens, HeLa, 72 h): > 100 µM
IC50 (HL-60): 4.34 µM
IC50 (MDA-MB-231): 7.28 µM
IC50 (PC-3): 2.21 µM

SMILES: C[C@@H]1CN(c2nc(-c3cnc(N)cc3C(F)(F)F)nc(N3C[C@@H]4OCCO[C@@H]4C3)n2)C[C@H](C)O1
IC50 [1]: > 10 µM

SMILES: Nc1cc(C(F)(F)F)c(-c2ccc3c(N4CCOCC4)nc(N4CCOCC4)nc3c2)cn1
IC50 [1]: > 10 µM

SMILES: C[C@@H]1CN(c2nc(N3C[C@@H](C)O[C@@H](C)C3)c3ccc(-c4cnc(N)cc4C(F)(F)F)cc3n2)C[C@H](C)O1
IC50 [1]: > 10 µM

SMILES: Nc1ncc(-c2cc(N3CCOCC3)nc(N3C[C@H]4OCCO[C@@H]4C3)n2)cn1 (racemic)
IC50 [1]: 0.128 µM

SMILES: C[C@@H]1CN(c2cc(-c3cnc(N)cc3C(F)(F)F)nc(N3CCOCC3)n2)C[C@H](C)O1
IC50 [1]: 0.224 µM

Second part, led by results:

IC50 [1]: 0.032 µM
IC50 (K562; k562): > 10 µM
IC50 (MOLT-4; Homo sapiens, MOLT-4, 72 h): 1.21 µM
IC50 (Bel-7402): 5.9 µM
IC50 (U-937; Homo sapiens, U-937, 72 h): 3.05 µM
IC50 (Huh-7): 5.66 µM
IC50 (MCF7; Homo sapiens, MCF7, 72 h): 8.15 µM
IC50 (DU-145; du-145): 3.3 µM
IC50 (SGC-7901): 4.46 µM
IC50 (BGC-823; Homo sapiens, BGC-823, 72 h): 9.57 µM
IC50 (HT-1080): 10 µM
IC50 (A-431; Homo sapiens, A-431, 72 h): > 10 µM
IC50 (A549; Homo sapiens, A549, 72 h): 4.03 µM
IC50 (PANC-1; Homo sapiens, PANC-1, 72 h): 6.23 µM
IC50 (HeLa; hela): > 10 µM
SMILES: Nc1cc(C(F)(F)F)c(-c2nc(N3CCOCC3)nc(N3C[C@H]4OCCO[C@@H]4C3)n2)cn1 (racemic)
IC50 (NCI-N87; nci-n87): 0.77 µM

IC50 [1]: 0.068 µM
IC50 (K562; k562): 24.6 µM
IC50 (MOLT-4; molt-4): 2.28 µM
IC50 (U-937; u-937): 4.03 µM
IC50 (MCF7; mcf7): 7.32 µM
IC50 (SK-BR-3): 4.27 µM
IC50 (DU-145; du-145): 7.36 µM
IC50 (A-431; a-431): 14.1 µM
IC50 (A549; a549): 8.01 µM
IC50 (PANC-1; panc-1): 9.04 µM
IC50 (HeLa; hela): > 100 µM
IC50 (HL-60): 2.7 µM
IC50 (MDA-MB-231): 15.1 µM
IC50 (PC-3): 5.63 µM
SMILES: Nc1cc(C(F)(F)F)c(-c2nc(N3CCOCC3)nc(N3C[C@H]4OCCO[C@@H]4C3)n2)cn1
IC50 (NCI-N87; nci-n87): 3.9 µM

IC50 [1]: 0.896 µM
IC50 (K562; Homo sapiens, K562, 72 h): > 10 µM
IC50 (DU-145; Homo sapiens, DU-145, 72 h): > 10 µM
SMILES: Nc1cc(C(F)(F)F)c(-c2cc(N3C[C@@H]4OCCO[C@@H]4C3)nc(N3CCOCC3)n2)cn1

IC50 [1]: 0.06 µM
IC50 (K562; Homo sapiens, K562, 72 h): 2.4 µM
IC50 (MOLT-4; Homo sapiens, MOLT-4, 72 h): 1.14 µM
IC50 (Bel-7402): 2.79 µM
IC50 (U-937; Homo sapiens, U-937, 72 h): 0.72 µM
IC50 (Huh-7): 2.93 µM
IC50 (MCF7; Homo sapiens, MCF7, 72 h): 2.54 µM
IC50 (DU-145; Homo sapiens, DU-145, 72 h): 2.38 µM
IC50 (SGC-7901): 2.3 µM
IC50 (BGC-823; Homo sapiens, BGC-823, 72 h): 2.44 µM
IC50 (HT-1080): 2.72 µM
IC50 (A-431; Homo sapiens, A-431, 72 h): 1.79 µM
IC50 (A549; Homo sapiens, A549, 72 h): 3.05 µM
IC50 (PANC-1; Homo sapiens, PANC-1, 72 h): 2.78 µM
IC50 (HeLa; Homo sapiens, HeLa, 72 h): 1.76 µM
SMILES: Nc1cc(C(F)(F)F)c(-c2cc(N3CCOCC3)nc(N3C[C@H]4C[C@@H]3CO4)n2)cn1
IC50 (NCI-N87; Homo sapiens, NCI-N87, 72 h): 1.41 µM

IC50 [1]: 0.035 µM
IC50 (K562; k562): 2.56 µM
IC50 (MOLT-4; molt-4): 0.97 µM
IC50 (U-937; u-937): 1.51 µM
IC50 (MCF7; mcf7): 3.82 µM
IC50 (SK-BR-3): 1.6 µM
IC50 (DU-145; du-145): 4.86 µM
IC50 (BGC-823; bgc-823): 2.79 µM
IC50 (A549; a549): 2.49 µM
IC50 (HeLa; hela): 2.45 µM
SMILES: Nc1cc(C(F)(F)F)c(-c2cc(N3CCOCC3)nc(N3C[C@@H]4OCCO[C@H]4C3)n2)cn1

IC50 [1]: 0.375 µM
IC50 (K562; Homo sapiens, K562, 72 h): 3.19 µM
IC50 (MOLT-4; Homo sapiens, MOLT-4, 72 h): 3.24 µM
IC50 (Bel-7402): 6.43 µM
IC50 (U-937; Homo sapiens, U-937, 72 h): 2.86 µM
IC50 (Huh-7): 6.29 µM
IC50 (MCF7; Homo sapiens, MCF7, 72 h): 7.29 µM
IC50 (DU-145; Homo sapiens, DU-145, 72 h): 7.11 µM
IC50 (SGC-7901): 4.78 µM
IC50 (BGC-823; Homo sapiens, BGC-823, 72 h): 4.33 µM
IC50 (HT-1080): 5.64 µM
IC50 (A-431; Homo sapiens, A-431, 72 h): 3.03 µM
IC50 (A549; Homo sapiens, A549, 72 h): 5.56 µM
IC50 (PANC-1; Homo sapiens, PANC-1, 72 h): 5.97 µM
IC50 (HeLa; Homo sapiens, HeLa, 72 h): 5.33 µM
SMILES: Nc1cc(C(F)(F)F)c(-c2cc(N3C[C@H]4OCCO[C@@H]4C3)nc(N3CCOCC3)n2)cn1 (racemic)
IC50 (NCI-N87; Homo sapiens, NCI-N87, 72 h): 6.21 µM

IC50 [1]: 0.117 µM
IC50 (K562; Homo sapiens, K562, 72 h): 1.75 µM
IC50 (MOLT-4; Homo sapiens, MOLT-4, 72 h): 2.51 µM
IC50 (Bel-7402): 5.82 µM
IC50 (U-937; Homo sapiens, U-937, 72 h): 1.76 µM
IC50 (Huh-7): 4.84 µM
IC50 (MCF7; Homo sapiens, MCF7, 72 h): 4.95 µM
IC50 (DU-145; Homo sapiens, DU-145, 72 h): 4.81 µM
IC50 (SGC-7901): 3.75 µM
IC50 (BGC-823; Homo sapiens, BGC-823, 72 h): 4.57 µM
IC50 (HT-1080): 4.84 µM
IC50 (A-431; Homo sapiens, A-431, 72 h): 2.55 µM
IC50 (A549; Homo sapiens, A549, 72 h): 4.98 µM
IC50 (PANC-1; Homo sapiens, PANC-1, 72 h): 3.67 µM
IC50 (HeLa; Homo sapiens, HeLa, 72 h): 4.31 µM
SMILES: Nc1cc(C(F)(F)F)c(-c2cc(N3CCOCC3)nc(N3C[C@@H]4OCCO[C@@H]4C3)n2)cn1
IC50 (NCI-N87; Homo sapiens, NCI-N87, 72 h): 1.97 µM
